According to ChEMBL document CHEMBL3351861, “New synthetic sulfone derivatives inhibit growth, adhesion and the leucine arylamidase APE2 gene expression of Candida albicans in vitro” (2015):

Experiments:
Candida albicans [1] = assay: Reduction in APE2 gene expression in compound pre-treated Candida albicans 90028 grown on human Caco2 cells monolayer at 16 ug/ml pre-treated for 2 hrs measured after 6 hrs by RT-PCR method; type: functional, Caco-2
Summary of the method: (§1)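 Blastoconidia are pre-incubated 2 h with 16 µg/ml sulfone in RPMI. They are then washed, resuspended in RPMI and placed on Caco-2 monolayers at 37°C, with RNA taken at 6 or 18 h. Real-time RT-PCR uses SYBR Green with 250 nM primers and 60 ng cDNA: 95°C 15 min, then 45 cycles of 94°C 15 s and 60°C 1 min, plus a melt curve. APE2 is normalized to ACT1 by 2^-ΔΔCt with 90028 as calibrator; three experiments.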

Candida albicans [2] = assay: Reduction in APE2 gene expression in compound pre-treated Candida albicans CAI4 expressing delta-cph1 gene grown on human Caco2 cells monolayer at 16 ug/ml pre-treated for 2 hrs measured after 6 hrs by RT-PCR method; type: functional, Caco-2; summary of the method: as §1
Candida albicans [3] = assay: Reduction in APE2 gene expression in compound pre-treated Candida albicans CAI4 expressing delta-cph1 gene grown on human Caco2 cells monolayer at 16 ug/ml pre-treated for 2 hrs measured after 18 hrs by RT-PCR method; type: functional, Caco-2; summary of the method: as §1
Candida albicans [4] = assay: Reduction in APE2 gene expression in compound pre-treated Candida albicans CAI4 expressing delta-cph1 (CPH1) gene grown on human Caco2 cells monolayer at 16 ug/ml pre-treated for 2 hrs measured after 6 hrs by RT-PCR method; type: functional, Caco-2; summary of the method: as §1
Candida albicans [5] = assay: Reduction in APE2 gene expression in compound pre-treated Candida albicans CAI4 expressing delta-cph1 (CPH1) gene grown on human Caco2 cells monolayer at 16 ug/ml pre-treated for 2 hrs measured after 18 hrs by RT-PCR method; type: functional, Caco-2; summary of the method: as §1
Candida albicans [6] = assay: Reduction in APE2 gene expression in compound pre-treated Candida albicans CAI4 expressing delta-efg1 gene grown on human Caco2 cells monolayer at 16 ug/ml pre-treated for 2 hrs measured after 18 hrs by RT-PCR method; type: functional, Caco-2
Summary of the method: (§2)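 Caco-2 was seeded at 1.2×10^5 cells/ml in EMEM (10% FCS, 1 mM pyruvate, no antibiotics) for 18 h at 37°C, 5% CO2. Yeast (10^4 cfu/ml) was pre-incubated 2 h in RPMI with 16 µg/ml sulfone, washed, resuspended in RPMI and inoculated onto the monolayer at 37°C. APE2 mRNA was measured by SYBR qPCR against ACT1 (2^-ΔΔCt, 90028 calibrator), in triplicate.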

Candida albicans [7] = assay: Reduction in APE2 gene expression in compound pre-treated Candida albicans CAI4 expressing delta-cph1/delta-efg1 gene grown on human Caco2 cells monolayer at 16 ug/ml pre-treated for 2 hrs measured after 6 hrs by RT-PCR method; type: functional, Caco-2; summary of the method: as §1
Candida albicans [8] = assay: Increase in APE2 gene expression in compound pre-treated Candida albicans CAI4 expressing delta-cph1/delta-efg1 gene grown on human Caco2 cells monolayer at 16 ug/ml pre-treated for 2 hrs measured after 18 hrs by RT-PCR method; type: functional, Caco-2; summary of the method: as §1
Candida albicans [9] = assay: Reduction in APE2 gene expression in compound pre-treated Candida albicans CAI4 expressing delta-efg1 (EFG1) gene grown on human Caco2 cells monolayer at 16 ug/ml pre-treated for 2 hrs measured after 18 hrs by RT-PCR method; type: functional, Caco-2; summary of the method: as §2
Candida albicans [10] = assay: Reduction in APE2 gene expression in compound pre-treated Candida albicans CAI4 expressing delta-cph1/delta-efg1 (EFG1) gene grown on human Caco2 cells monolayer at 16 ug/ml pre-treated for 2 hrs measured after 6 hrs by RT-PCR method; type: functional, Caco-2; summary of the method: as §1
Candida albicans [11] = assay: Reduction in APE2 gene expression in compound pre-treated Candida albicans CAI4 expressing delta-cph1/delta-efg1 (EFG1) gene grown on human Caco2 cells monolayer at 16 ug/ml pre-treated for 2 hrs measured after 18 hrs by RT-PCR method; type: functional, Caco-2; summary of the method: as §1
Candida albicans [12] = assay: Inhibition of cell adhesion of compound pre-treated Candida albicans 90028 to human Caco2 cells assessed as cell adhesion level at 4 ug/ml pre-incubated for 18 hrs by colony counting method (reference value: 1.58 +/- 0.67%); type: functional, Caco-2; design: scale not given: the % may be the effect or the level left
Candida albicans [13] = assay: Inhibition of cell adhesion of compound pre-treated Candida albicans CAI4 expressing delta-efg1 (EFG1) gene to human Caco2 cells assessed as cell adhesion level at 4 ug/ml pre-incubated for 18 hrs by colony counting method (reference value: 2.6 +/- 2.33%); type: functional, Caco-2; design: scale not given: the % may be the effect or the level left
Candida albicans [14] = assay: Inhibition of cell adhesion of compound pre-treated Candida albicans CAI4 expressing delta-efg1 (EFG1) gene to human Caco2 cells assessed as cell adhesion level at 2 ug/ml pre-incubated for 18 hrs by colony counting method (reference value: 2.6 +/- 2.33%); type: functional, Caco-2; design: scale not given: the % may be the effect or the level left
Candida albicans [15] = assay: Reduction in APE2 gene expression in compound pre-treated Candida albicans SC5314 grown under YEPD medium at 16 ug/ml pre-treated for 2 hrs measured after 18 hrs by RT-PCR method; type: functional
Summary of the method: (§3)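 YEPD-grown yeast (18 h, 30°C) washed and held at 10^4 cfu/ml in YEPD with 16 µg/ml sulfone for 2 h. Cells were then washed and regrown 18 h at 30°C in YEPD. Total RNA was reverse-transcribed and SYBR Green qPCR run (250 nM primers, 60 ng cDNA, 45 cycles). APE2 was normalized to ACT1 by 2^-ΔΔCt with strain 90028 as calibrator. Done in triplicate on three occasions.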

Candida albicans [16] = assay: Reduction in APE2 gene expression in compound pre-treated Candida albicans 90028 grown under YEPD medium at 16 ug/ml pre-treated for 2 hrs measured after 18 hrs by RT-PCR method; type: functional
Summary of the method: (§4)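 Blastoconidia from YEPD (10^4 cfu/ml) are washed and exposed 2 h to 16 µg/ml sulfone in YEPD. They are then washed and regrown 18 h at 30°C in YEPD before RNA extraction. Real-time RT-PCR uses SYBR Green with 250 nM primers and 60 ng cDNA: 95°C 15 min, then 45 cycles of 94°C 15 s and 60°C 1 min, plus a dissociation curve. APE2 is normalized to ACT1 by 2^-ΔΔCt with strain 90028 as calibrator; three experiments.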

Candida albicans [17] = assay: Reduction in APE2 gene expression in compound pre-treated Candida albicans CAI4 expressing delta-cph1 gene grown under YEPD medium at 16 ug/ml pre-treated for 2 hrs measured after 18 hrs by RT-PCR method; type: functional; summary of the method: as §4
Candida albicans [18] = assay: Reduction in APE2 gene expression in compound pre-treated Candida albicans CAI4 expressing delta-cph1 (CPH1) gene grown under YEPD medium at 16 ug/ml pre-treated for 2 hrs measured after 18 hrs by RT-PCR method; type: functional; summary of the method: as §4
Candida albicans [19] = assay: Reduction in APE2 gene expression in compound pre-treated Candida albicans CAI4 expressing delta-cph1/delta-efg1 gene grown under YEPD medium at 16 ug/ml pre-treated for 2 hrs measured after 18 hrs by RT-PCR method; type: functional; summary of the method: as §4
Candida albicans [20] = assay: Reduction in APE2 gene expression in compound pre-treated Candida albicans CAI4 expressing delta-efg1 (EFG1) gene grown under YEPD medium at 16 ug/ml pre-treated for 2 hrs measured after 18 hrs by RT-PCR method; type: functional; summary of the method: as §3
Candida albicans [21] = assay: Reduction in APE2 gene expression in compound pre-treated Candida albicans CAI4 expressing delta-cph1/delta-efg1 (EFG1) gene grown under YEPD medium at 16 ug/ml pre-treated for 2 hrs measured after 18 hrs by RT-PCR method; type: functional; summary of the method: as §4

In the case of `NNc1ccc(S(=O)(=O)C(Cl)(Br)Br)cc1[N+](=O)[O-]`, the ΔCt (Candida albicans [1]) is reported as 7.44, the “fold change (FC)” value (Candida albicans [2]) is reported as 10.83 and the “fold change (FC)” value (Candida albicans [3]) is reported as 4.05. For the same molecule, the “fold change (FC)” value (Candida albicans [4]) was 10.25, the “fold change (FC)” value (Candida albicans [5]) was 9.29 and the “fold change (FC)” value (Candida albicans [6]) was 9.07. The “fold change (FC)” value (Candida albicans [7]) was 10.26, the “fold change (FC)” value (Candida albicans [8]) was 1.38 and the “fold change (FC)” value (Candida albicans [9]) was 8.72. For the same molecule, the “fold change (FC)” value (Candida albicans [10]) was 9.42, the “fold change (FC)” value (Candida albicans [11]) was 3.55 and the Activity (Candida albicans [12]) was 0.91%. For the same molecule, the Activity (Candida albicans [13]) was 0.91%, the Activity (Candida albicans [14]) was 0.51% and the ΔCt (Candida albicans [15]) was 2.84. The ΔCt (Candida albicans [16]) was 2.82, the ΔCt (Candida albicans [17]) was 0.11 and the ΔCt (Candida albicans [18]) was 4.71. For the same molecule, the ΔCt (Candida albicans [19]) was 4.05, the ΔCt (Candida albicans [20]) was 3.44 and the ΔCt (Candida albicans [21]) was 3.3.
